Assay results published in PMC9263996 (iScience, 2022).
Entries after “also recorded” stand apart in the source; their conditions may differ.

Tests used:
DhelOBP10 [1] = target: T1, DhelOBP10 (Dastarcus helophoroides, UniProt A0A1I9HZP4); assay: Fluorescence-quenching spectra assay, DhelOBP10; assay type: binding; conditions: for ΔS (entropy change): DhelOBP10, pH 7.4; for ΔH (enthalpy change): DhelOBP10, pH 7.4, 289 and 298 K; for quenching mechanism of the interaction with DhelOBP10: change of Ksv with temperature 289–298 K, neutral pH; for main acting force between ligand and DhelOBP10: from signs of ΔH and ΔS; for Kd: Ka (apparent association constant)
T1 sequence (A0A1I9HZP4 20-220): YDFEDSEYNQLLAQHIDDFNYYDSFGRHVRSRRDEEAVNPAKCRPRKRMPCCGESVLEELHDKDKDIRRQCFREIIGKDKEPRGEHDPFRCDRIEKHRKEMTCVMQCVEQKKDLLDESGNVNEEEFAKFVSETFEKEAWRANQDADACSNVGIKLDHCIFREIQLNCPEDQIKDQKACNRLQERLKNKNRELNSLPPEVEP
In short: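 Intrinsic fluorescence of 2 μM recombinant DhelOBP10 in 30 mM Tris-HCl (pH 7.4 or 5.0): excitation 289 nm, slits 15/10 nm, scan 300–500 nm. Ligand aliquots came from 1 mM stock, at 289 and 298 K. Ksv and Kq were taken from Stern–Volmer fits, Ka and n from double-log plots, and ΔG, ΔH, ΔS from thermodynamic equations to assign binding force.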

M. alternatus adults = assay: Y-tube olfactometer binary choice assay, M. alternatus adults; assay type: in vivo, Monochamus alternatus; conditions: for behavioral response of M. alternatus adults in Y-tube: untreated adults, in words
In short: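 Field-collected adults kept singly at 25°C on fresh pine twigs. RNAi: 1 μg dsMaltOBP24 or dsGFP injected into the frons of 4-day-old adults under CO₂ narcosis, with non-injected controls, and tested 4 days later. Y-tube with 40 cm stem, 30 cm arms at 60°, airflow 300 mL/min. Odour was 10 µL of 100-fold paraffin-oil dilution versus paraffin oil. Insects had 5 min; ≥30 per sex, each tested once; Chi-square.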

D. helophoroides adults = assay: Y-tube olfactometer binary choice assay, D. helophoroides adults; assay type: in vivo, Dastarcus helophoroides; conditions: for behavioral response of D. helophoroides adults in Y-tube: untreated adults, in words; for attraction to D. helophoroides after silencing DhelOBP10: RNAi, compared with non-injected and dsGFP controls
In short: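 Adults reared at 25°C on an artificial diet. RNAi: 4-day-old adults given 300 ng dsDhelOBP10 or dsGFP into the frons, with non-injected controls, and tested 4 days later. Y-tube with 15 cm stem, 12 cm arms at 75°, airflow 300 mL/min per arm. Odour was 10 µL of 100-fold paraffin-oil dilution on filter paper versus paraffin oil. Insects had 5 min; arms swapped; ≥60 insects (30 per sex), each tested once; Chi-square.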

MaltOBP24 [2] = assay: Fluorescence-quenching spectra assay, MaltOBP24; assay type: binding, Monochamus alternatus; conditions: for quenching mechanism of the interaction with MaltOBP24: change of Ksv with temperature 289–298 K, neutral pH
DhelOBP10 [3] = target: T1, DhelOBP10; assay: Competitive fluorescence-binding assay with 1-NPN probe, recombinant DhelOBP10; conditions: for Ki: DhelOBP10 Ki (dissociation constant), 1-NPN competition, mean ± SEM
In short: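 Recombinant signal-peptide-free DhelOBP10 from E. coli (pET-32b; 1 mM IPTG induction, 12 h at 16°C), dialysed into Tris pH 7.4 or 5.0. […] Ligands (1 mM methanol stock) were added to 0–20 μM; Ki = IC50/(1+[1-NPN]/K1-NPN). Mean ± SEM.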

MaltOBP24 [4] = target: T2, MaltOBP24 (Monochamus alternatus, UniProt A0A1I9HZN3); assay: Competitive fluorescence-binding assay with 1-NPN probe, recombinant MaltOBP24; conditions: MaltOBP24 Ki (dissociation constant), 1-NPN competition, mean ± SEM
T2 sequence (A0A1I9HZN3 1-169): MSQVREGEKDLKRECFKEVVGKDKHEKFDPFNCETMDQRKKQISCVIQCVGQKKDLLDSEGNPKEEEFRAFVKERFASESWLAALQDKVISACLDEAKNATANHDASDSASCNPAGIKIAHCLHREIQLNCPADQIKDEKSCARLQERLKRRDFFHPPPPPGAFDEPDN

| Molecule | ΔS (entropy change) (DhelOBP10 [1]) | Ka (apparent association constant) (DhelOBP10 [1]; DhelOBP10, pH 7.4, 289 K) | Kq (bimolecular quenching constant) (DhelOBP10 [1]; DhelOBP10, pH 7.4, 289 K) | Ksv (quenching constant) (DhelOBP10 [1]; DhelOBP10, pH 7.4, 289 K) | n (number of binding sites) (DhelOBP10 [1]; DhelOBP10, pH 7.4, 289 K) | ΔG (free energy change) (DhelOBP10 [1]; DhelOBP10, pH 7.4, 289 K) | ΔH (enthalpy change) (DhelOBP10 [1]) | Ka (apparent association constant) (DhelOBP10 [1]; DhelOBP10, pH 7.4, 298 K) | Kq (bimolecular quenching constant) (DhelOBP10 [1]; DhelOBP10, pH 7.4, 298 K) | Ksv (quenching constant) (DhelOBP10 [1]; DhelOBP10, pH 7.4, 298 K) | n (number of binding sites) (DhelOBP10 [1]; DhelOBP10, pH 7.4, 298 K) | ΔG (free energy change) (DhelOBP10 [1]; DhelOBP10, pH 7.4, 298 K) | quenching mechanism of the interaction with DhelOBP10 (DhelOBP10 [1]) | behavioral response of M. alternatus adults in Y-tube (M. alternatus adults) | behavioral response of D. helophoroides adults in Y-tube (D. helophoroides adults) | quenching mechanism of the interaction with MaltOBP24 (MaltOBP24 [2]) | Ki (DhelOBP10 [3]; pH5.0) | Ki (DhelOBP10 [3]; pH7.4) | Ki (MaltOBP24 [4]; pH5.0) | Ki (MaltOBP24 [4]; pH7.4) | other results |
| --- | --- | --- | --- | --- | --- | --- | --- | --- | --- | --- | --- | --- | --- | --- | --- | --- | --- | --- | --- | --- | --- |
| CC1=CCC(=C(C)C)CC1 [α-terpinolene] | 0.008678 kcal/mol | 8,904.93 L·mol^−1 | 5.736e+11 M⁻¹ s⁻¹ | 5,736 ± 153.1 L·mol^−1 | 1.0321 ± 0.0670 | −21,851.44 J·mol^−1 | −11,356.86 J·mol^−1 | 2,093.14 L·mol^−1 | 2.139e+11 M⁻¹ s⁻¹ | 2,139 ± 58.09 L·mol^−1 | 0.9823 ± 0.1034 | −18,944.55 J·mol^−1 | static quenching | did not affect their behavior | did not show preference | static quenching |  |  |  |  | main acting force between ligand and DhelOBP10 (DhelOBP10 [1]): electrostatic force; Ka (apparent association constant) (MaltOBP24 [2]; MaltOBP24, pH 7.4, 289 K): 5,449,703.40 L·mol^−1; Kq (bimolecular quenching constant) (MaltOBP24 [2]; MaltOBP24, pH 7.4, 289 K): 2.5179e+12 M⁻¹ s⁻¹; Ksv (quenching constant) (MaltOBP24 [2]; MaltOBP24, pH 7.4, 289 K): 25,179 ± 659.6 L·mol^−1; Ka (apparent association constant) (MaltOBP24 [2]; MaltOBP24, pH 7.4, 298 K): 2,525,092.74 L·mol^−1; Kq (bimolecular quenching constant) (MaltOBP24 [2]; MaltOBP24, pH 7.4, 298 K): 2.0347e+12 M⁻¹ s⁻¹; Ksv (quenching constant) (MaltOBP24 [2]; MaltOBP24, pH 7.4, 298 K): 20,347 ± 501.6 L·mol^−1 |
| CC1=CC[C@@H]2[C@@H]3[C@H]1[C@@]2(C)CCCC3(C)C [(+)-α-longipinene] |  |  |  |  |  |  |  |  |  |  |  |  | dynamic quenching |  |  |  |  |  |  |  |  |
| C=C1CC[C@H]2O[C@]2(C)CC[C@@H]2[C@@H]1CC2(C)C [(−)-caryophyllene oxide] |  |  |  |  |  |  |  |  |  |  |  |  |  |  |  |  | 3.65 ± 0.34 µM | 15.7 ± 1.26 µM | 38.5 ± 3.44 µM | 24.2 ± 1.94 µM |  |
| CC1=CCC2C(C1)C2(C)C (stereo not drawn) [3-carene] | 42.1 J/(mol·K) |  | 3.524e+11 M⁻¹ s⁻¹ | 3,524 ± 122.4 L·mol^−1 | 0.9999 ± 0.0605 | −19,760.09 J·mol^−1 | −7,595.91 J·mol^−1 |  | 2.97e+11 M⁻¹ s⁻¹ | 2,970 ± 15.32 L·mol^−1 | 0.9088 ± 0.0218 | −17,960.72 J·mol^−1 | static quenching | did not affect their behavior | significant preference | static quenching | 13.9 ± 2.91 µM | 14.5 ± 2.61 µM | 23.5 ± 2.33 µM | 3.31 ± 0.68 µM | Kd (DhelOBP10 [1]; DhelOBP10, pH 7.4, 289 K): 268 µM; Kd (DhelOBP10 [1]; DhelOBP10, pH 7.4, 298 K): 711 µM; main acting force between ligand and DhelOBP10 (DhelOBP10 [1]): electrostatic force; attraction to D. helophoroides after silencing DhelOBP10 (D. helophoroides adults): significantly lower attraction index; Ka (apparent association constant) (MaltOBP24 [2]; MaltOBP24, pH 7.4, 289 K): 9,394,307.39 L·mol^−1; Kq (bimolecular quenching constant) (MaltOBP24 [2]; MaltOBP24, pH 7.4, 289 K): 2.4156e+12 M⁻¹ s⁻¹; Ksv (quenching constant) (MaltOBP24 [2]; MaltOBP24, pH 7.4, 289 K): 24,156 ± 442.5 L·mol^−1; Ka (apparent association constant) (MaltOBP24 [2]; MaltOBP24, pH 7.4, 298 K): 3,347,243.70 L·mol^−1; Kq (bimolecular quenching constant) (MaltOBP24 [2]; MaltOBP24, pH 7.4, 298 K): 1.8949e+12 M⁻¹ s⁻¹; Ksv (quenching constant) (MaltOBP24 [2]; MaltOBP24, pH 7.4, 298 K): 18,949 ± 876.5 L·mol^−1 |
| (+)-fenchone | 0.01694 kcal/mol | 2,071.51 L·mol^−1 | 3.742e+11 M⁻¹ s⁻¹ | 3,742 ± 92.59 L·mol^−1 | 0.9404 ± 0.0271 | −18,347.45 J·mol^−1 |  | 2,011.77 L·mol^−1 | 2.913e+11 M⁻¹ s⁻¹ | 2,913 ± 190.8 L·mol^−1 | 0.9471 ± 0.0676 | −18,846.32 J·mol^−1 | static quenching | significantly attracted; also recorded: could attract adults | significantly attracted; also recorded: significant preference | static quenching |  |  |  |  | main acting force between ligand and DhelOBP10 (DhelOBP10 [1]): hydrophobic; attraction index to M. alternatus after silencing MaltOBP24 (M. alternatus adults; RNAi, compared with non-injected and dsGFP controls): significantly decreased; attraction to D. helophoroides after silencing DhelOBP10 (D. helophoroides adults): significantly decreased; Ka (apparent association constant) (MaltOBP24 [2]; MaltOBP24, pH 7.4, 289 K): 3,312,799.36 L·mol^−1; Kq (bimolecular quenching constant) (MaltOBP24 [2]; MaltOBP24, pH 7.4, 289 K): 2.4531e+12 M⁻¹ s⁻¹; Ksv (quenching constant) (MaltOBP24 [2]; MaltOBP24, pH 7.4, 289 K): 24,531 ± 303.9 L·mol^−1; Ka (apparent association constant) (MaltOBP24 [2]; MaltOBP24, pH 7.4, 298 K): 2,154,595.09 L·mol^−1; Kq (bimolecular quenching constant) (MaltOBP24 [2]; MaltOBP24, pH 7.4, 298 K): 1.4813e+12 M⁻¹ s⁻¹; Ksv (quenching constant) (MaltOBP24 [2]; MaltOBP24, pH 7.4, 298 K): 14,813 ± 141.8 L·mol^−1 |
| C=CC(=C)CCC=C(C)C [myrcene] |  |  |  |  |  |  |  |  |  |  |  |  |  |  |  |  | 3.93 ± 0.71 µM | 28.7 ± 1.12 µM | 22.4 ± 2.29 µM | 24.3 ± 3.95 µM |  |
| C=C1C2CCC(C2)C1(C)C (stereo not drawn) [camphene] |  |  |  |  |  |  |  |  |  |  |  |  |  |  |  |  | 8.29 ± 1.99 µM | 24.5 ± 2.44 µM | > 50 µM | 22.1 ± 3.21 µM |  |
| (+)-α-pinene |  |  |  |  |  |  |  |  |  |  |  |  |  |  |  | dynamic quenching |  |  |  |  |  |
| CC12CCC(CC1=O)C2(C)C (stereo not drawn) [camphor] |  |  |  |  |  |  |  |  |  |  |  |  |  |  |  |  | 9.09 ± 1.7 µM | 33.8 ± 1.04 µM | > 50 µM | > 50 µM |  |
| C=C(C)[C@H]1CC=C(C)CC1 [R-(+)-limonene] | 0.01114 kcal/mol | 4,986.95 L·mol^−1 | 6.287e+11 M⁻¹ s⁻¹ | 6,287 ± 91.45 L·mol^−1 | 0.9715 ± 0.0292 | −20,458.37 J·mol^−1 | −6,986.94 J·mol^−1 | 1,925.95 L·mol^−1 | 4.016e+11 M⁻¹ s⁻¹ | 4,016 ± 108.1 L·mol^−1 | 0.9324 ± 0.0422 | −18,738.30 J·mol^−1 | static quenching | did not affect their behavior | significant preference | dynamic quenching |  |  |  |  | ligand-binding affinity with DhelOBP10 (class) (DhelOBP10 [3]; fluorescence binding combined with quenching): high (high if the Ki values <20 μM); attraction to D. helophoroides after silencing DhelOBP10 (D. helophoroides adults): not altered |
